Screens from PubChem.
This is a sample that favours compounds with a hit; in the whole collection about 2.1% have one here.
ARNT-TACC3 inh: ARNT/TACC3 interaction disruption; Q9Y6A5; hit rate 0.66% among 390,000; AlphaScreen His-ARNT PAS-B/GST-TACC3 binding, luminescence; TACC3 fragment carries E629A point mutation; inhibition, % at 9.99 µM;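 active = mean inhibition of replicates at least 50% and at least half of replicates each reaching 50%; inconclusive = half or more replicates reach 50% but mean below 50%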
SR-BI uptake up: SR-BI HDL lipid transfer activation | CHO ldlA[mSR-BI] cells, DiI-HDL uptake fluorescence, 3 h; 100 = double the neutral-control signal | activation, % at 12.5 µM | hit rate 0.096% among 320,000 | AID 504775;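 active = mean replicate activation of at least 60% and every replicate at or above 60%; inconclusive = mean or all-replicate condition met, but not both; inactive = mean below 60% and not all replicates reaching 60%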
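Test system: SR-BI-overexpressing, LDLR-lacking CHO cells; Medium: Ham's F12 with 0.5% BSA, HEPES 25 mM, pH 7.4; Schedule: 3 h, 37 °C; Technique: bottom-read fluorescence, 550/595 nm.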
CAL PDZ FP-1: inhibitors of human CAL PDZ peptide binding | Q9HD26 | hit rate 0.92% among 300,000 | purified CAL PDZ, TMR-peptide fluorescence polarization, 1 h | inhibition, % at 24.9 µM;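 active = mean inhibition of at least 30% with at least half of replicates also reaching 30%; inconclusive = no clear call, values can overlap the other calls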
CAL PDZ FP-2: blocks peptide binding to human CAL PDZ domain. inhibition, % at 20 µM. hit rate 0.02% among 330,000. Q9HD26. AID 504414. purified CAL PDZ, TMR-peptide fluorescence polarization, 1 h;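 active = highest replicate inhibition of at least 40%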
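material = purified tagged CAL PDZ domain construct (CerCALP) | buffer or medium = sodium phosphate/NaCl buffer pH 7.4 with TCEP, IgG, Thesit | reagent = TMR-labelled reporter peptide T*-PRC34 bound in PDZ groove | incubation = 1 h room-temperature incubation prior to read | measured by = fluorescence polarization (mP) | evaluation = percent inhibition from loss of millipolarization | control set = unlabelled peptide and DMSO controls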
miR122 inh: miR-122 inhibition in Huh7 cells | Huh7 miR-122 Renilla luciferase sensor, 48 h; neutral wells = 0, positive control = 100 | activation (reporter increase), % at 12.5 µM | hit rate 0.3% among 340,000;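 active = mean replicate activation score at least 90 and every replicate individually at or above 90; inconclusive = only one of the two criteria met; inactive = neither criterion met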;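 also: higher luciferase means less miR-122 activity so hits act as miR-122 inhibitors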
SR-BI HDL uptake: mouse SR-BI HDL lipid transfer inhibition; inhibition, % at 12.5 µM; hit rate 0.96% among 320,000; ldlA[mSR-BI] CHO cells, DiI-HDL uptake fluorescence, 3 h; Q61009; AID 488896;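 active = mean replicate inhibition of at least 70% and a set share of replicates each scoring 70 or more; inconclusive = meets just one of the two criteria; inactive = fails both criteria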
Target sequence (Q61009 whole entry, looked up): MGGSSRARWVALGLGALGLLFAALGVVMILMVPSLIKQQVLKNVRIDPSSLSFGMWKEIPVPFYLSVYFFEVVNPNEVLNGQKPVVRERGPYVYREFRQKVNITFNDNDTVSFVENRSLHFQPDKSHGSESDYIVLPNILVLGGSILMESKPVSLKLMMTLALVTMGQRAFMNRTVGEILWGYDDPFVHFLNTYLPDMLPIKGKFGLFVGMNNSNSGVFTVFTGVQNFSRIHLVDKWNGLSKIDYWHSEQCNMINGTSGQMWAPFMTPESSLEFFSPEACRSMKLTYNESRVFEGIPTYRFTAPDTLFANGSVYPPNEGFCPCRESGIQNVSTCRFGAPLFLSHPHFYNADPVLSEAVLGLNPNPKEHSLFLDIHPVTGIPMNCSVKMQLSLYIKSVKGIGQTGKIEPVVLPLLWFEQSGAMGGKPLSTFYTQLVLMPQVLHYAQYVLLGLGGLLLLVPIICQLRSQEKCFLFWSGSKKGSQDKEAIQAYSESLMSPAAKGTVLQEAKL
Large screens that a line does not name were inactive.

Cc1cccc(Nc2nc(N3CCN(C)CC3)nc(N)c2[N+](=O)[O-])c1	CAL PDZ FP-1 36 (no result: miR122 inh)
Cc1cc(Oc2ccc(=O)n(C)n2)nc(Oc2ccc(=O)n(C)n2)n1	SR-BI uptake up 81.9
C[C@H](CO)N1C[C@H](C)[C@H](CN(C)C(=O)Nc2ccc(F)cc2)Oc2cc(-c3ccc(F)cc3)ccc2S1(=O)=O	none (no result: ARNT-TACC3 inh, SR-BI uptake up, CAL PDZ FP-1, CAL PDZ FP-2, SR-BI HDL uptake)
CCc1ccc(N=C2NC(=O)/C(=C/c3cc(Br)c(OCC(=O)O)c(OC)c3)S2)cc1	none
O=C(C[C@@H]1C[C@H]2c3cc(NC(=O)C4CCOCC4)ccc3O[C@H]2[C@H](CO)O1)NCc1ccc(Oc2ccccc2)cc1	none (no result: SR-BI uptake up, CAL PDZ FP-1, CAL PDZ FP-2, SR-BI HDL uptake)
CC(C)C(=O)NC(=S)Nc1ccc(S(=O)(=O)Nc2ccccc2)cc1	miR122 inh 137
O=C(Nc1ccccc1)Nc1nc(-c2ccccc2)cs1	SR-BI uptake up inconclusive (no result: miR122 inh)
CCOCC(=O)NC1CCc2cc(OC(=O)COCC)c(OC)c(OC)c2-c2ccc(SC)c(=O)cc21 (stereo not drawn)	CAL PDZ FP-1 34.1
CN1c2ccc(C#Cc3cccnc3)cc2[C@H]2[C@H](CCN2S(=O)(=O)c2ccc(F)cc2)[C@H]1CO	none (no result: SR-BI uptake up, CAL PDZ FP-1, CAL PDZ FP-2, SR-BI HDL uptake)
COc1cc2c(cc1NC(=O)c1ccncc1)oc1ccccc12	SR-BI HDL uptake 77.5
O=c1ccc2c(-c3ccccc3)c3ccc(O)cc3oc-2c1	none (no result: CAL PDZ FP-2)
CO[C@@H]1CN(C)C(=O)c2ccc(NC(=O)C3CC3)cc2OC[C@@H](C)N(Cc2nccs2)C[C@H]1C	none (no result: SR-BI uptake up, CAL PDZ FP-1, CAL PDZ FP-2, SR-BI HDL uptake)
C[C@H]1CN([C@@H](C)CO)C(=O)c2cc(NC(=O)NC3CCCCC3)ccc2O[C@@H]1CN(C)CC1CCCCC1	none (no result: SR-BI uptake up, CAL PDZ FP-1, CAL PDZ FP-2, SR-BI HDL uptake)
O=C(CCN1CCOCC1)c1ccccc1	none
CCOC(=O)c1sc(=NC(=O)c2cc(OC)c(OC)c(OC)c2)n(C)c1C	SR-BI HDL uptake 74.4 (no result: miR122 inh)
CC(C)(C)N(Cc1ccccc1)C(=O)COC(=O)c1ccc(S(=O)(=O)N2CCOCC2)cc1	CAL PDZ FP-1 39
COc1cc(NC(=O)c2ccc(Br)o2)ccc1NC(=O)c1ccccc1Cl	SR-BI HDL uptake 83
CCC(C)(C)C1CCC(NC(=O)c2ccc(S(=O)(=O)N3CCOCC3)cc2)CC1 (stereo not drawn)	SR-BI uptake up 67 (no result: ARNT-TACC3 inh)
O=C(NC(=S)NCc1ccc2c(c1)OCO2)c1ccccc1	miR122 inh 111 (no result: CAL PDZ FP-1)
COc1cccc(/C=N/NC(=O)c2cc(-c3ccccn3)nc3ccccc23)c1O	SR-BI HDL uptake 103.0 (no result: CAL PDZ FP-1)
CCOC(=O)c1ccc(S(=O)(=O)N2CCNCC2)cc1	none (no result: CAL PDZ FP-1)
COc1ccccc1NC(=O)c1cccc(N2C(=O)C3C4C=CC(C4)C3C2=O)c1 (stereo not drawn)	CAL PDZ FP-1 50
Cc1nn2c(NCCCN(C)C)c3c(nc2c1-c1ccccc1)CCC3	none (no result: CAL PDZ FP-2)
CCO[C@@H]1OC(C(=O)N2CCN(C)CC2)=C[C@H](c2ccccc2)[C@H]1CCCO	none (no result: SR-BI uptake up, CAL PDZ FP-1, CAL PDZ FP-2, miR122 inh, SR-BI HDL uptake)
O=C(C[C@@H]1C=C[C@@H](NC(=O)Nc2cc(F)ccc2F)[C@H](CO)O1)NCc1ccncn1	none (no result: SR-BI uptake up, CAL PDZ FP-1, CAL PDZ FP-2, miR122 inh, SR-BI HDL uptake)
O=C(Nc1cc(Cl)cc(Cl)c1)N1CCCN(Cc2ccccc2)CC1	CAL PDZ FP-1 37
O=C(C[C@H]1C[C@@H]2c3cc(NC(=O)c4cccnc4)ccc3O[C@@H]2[C@@H](CO)O1)NCc1ccccn1	none (no result: SR-BI uptake up, CAL PDZ FP-1, CAL PDZ FP-2, SR-BI HDL uptake)
COc1ccc(S(=O)(=O)Nc2ccc3c(c2)C(=O)N([C@@H](C)CO)C[C@@H](C)[C@@H](CN(C)C(=O)CCC(F)(F)F)OCCCC[C@H](C)O3)cc1	none (no result: SR-BI uptake up, CAL PDZ FP-1, CAL PDZ FP-2, SR-BI HDL uptake)
CCOC(=O)Cn1c2ccccc2c2nc3ccccc3nc21	CAL PDZ FP-1 42
COc1ccccc1CNC(=O)C[C@H]1CC[C@H]2[C@@H](COC[C@@H](O)CN2C(=O)Nc2ccc(Cl)cc2)O1	none (no result: SR-BI uptake up, CAL PDZ FP-1, CAL PDZ FP-2, SR-BI HDL uptake)
COc1ccc(CNC(=O)C[C@H]2C[C@@H]3c4cc(NS(C)(=O)=O)ccc4O[C@@H]3[C@@H](CO)O2)cc1	none (no result: SR-BI uptake up, CAL PDZ FP-1, CAL PDZ FP-2, SR-BI HDL uptake)
COc1ccc(-c2ccc(-c3nc4c(c(=O)[nH]c(=O)n4Cc4ccccc4)n3C)o2)c([N+](=O)[O-])c1	ARNT-TACC3 inh 24, SR-BI HDL uptake 72
CO[C@H]1CN(C)C(=O)c2cc(NC(C)=O)ccc2OC[C@@H](C)N(CC2CC2)C[C@@H]1C	none (no result: SR-BI uptake up, CAL PDZ FP-1, CAL PDZ FP-2, miR122 inh, SR-BI HDL uptake)
C[C@H]1CCCCO[C@@H](CN(C)C(=O)Nc2ccc(C(F)(F)F)cc2)[C@@H](C)CN([C@@H](C)CO)C(=O)c2cc(NC(=O)c3ccncc3)ccc2O1	none (no result: SR-BI uptake up, CAL PDZ FP-1, CAL PDZ FP-2, SR-BI HDL uptake)
Cc1ccc(C(=O)N2CCCCC2)cc1NC1=C(Cl)C(=O)N(Cc2ccccc2)C1=O	none (no result: miR122 inh)
C[C@@H](NC(=O)C[C@H]1CC[C@@H](NC(=O)c2cccnc2)[C@@H](CO)O1)c1ccccc1	none (no result: SR-BI uptake up, CAL PDZ FP-1, CAL PDZ FP-2, SR-BI HDL uptake)
COCCNc1ccc([N+](=O)[O-])cc1C(=O)NC1CCCc2ccccc21 (stereo not drawn)	SR-BI HDL uptake 79 (no result: ARNT-TACC3 inh, miR122 inh)
COc1ccc(C(=O)NC(=S)NNC(=O)c2cnccn2)cc1OC	ARNT-TACC3 inh 63
CN(C)c1ccc(/C=N/NC(=O)C(=O)/C=C2\NC3(CCCC3)Cc3ccccc32)cc1	SR-BI HDL uptake 94
CCSc1ccc(C(=O)Nc2ccc(Br)cn2)cc1[N+](=O)[O-]	CAL PDZ FP-1 39 (no result: miR122 inh)
CC(C)C#Cc1cnc2c(c1)C(=O)N([C@@H](C)CO)C[C@H](C)[C@@H](CN(C)Cc1ccc3c(c1)OCO3)O2	none (no result: SR-BI uptake up, CAL PDZ FP-1, CAL PDZ FP-2, SR-BI HDL uptake)
COc1ccccc1CC(=O)Nc1cccc(C)n1	CAL PDZ FP-1 57.6
COCCN(C(=O)Nc1ccc(OC)cc1OC)C1CCN(C(C)=O)CC1	SR-BI HDL uptake 79.6 (no result: SR-BI uptake up)
O=C(CSc1nnc(COc2ccc(Cl)cc2)o1)N1c2ccccc2CCc2ccccc21	SR-BI HDL uptake 75
COc1ccc(S(=O)(=O)Nc2ccc3c(c2)C(=O)N([C@@H](C)CO)C[C@@H](C)[C@H](CN(C)S(=O)(=O)c2ccc(C)cc2)OCCCC[C@@H](C)O3)cc1	none (no result: SR-BI uptake up, CAL PDZ FP-1, CAL PDZ FP-2, SR-BI HDL uptake)
